# Results as given in PMC6447844 (Cancer Science, 2019).
# Read-outs that look alike come from different tables or passages of the source.
# Assays:
# [1] = system: Japanese patients with advanced solid tumors; assay: Safety assessment; format: in vivo, human
# Method in brief: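 Patients took oral test compound daily (capsule or tablet, q.d. or b.i.d.) in 28-day cycles until progression, intolerable toxicity or withdrawal. AEs graded by CTCAE v4.0, alongside regular laboratory tests, physical examination, vital signs, weight and periodic ECG. Safety set: patients with at least one dose and at least one valid postbaseline safety assessment.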
# [2] = system: Japanese patients with advanced solid tumors; format: in vivo, human; conditions: for DLT event: one patient
# Method in brief: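 Open-label phase I at two Japanese centres; oral test compound given q.d. or b.i.d. as capsule or tablet in 28-day cycles, escalated by a 2-parameter Bayesian logistic regression model with overdose control. DLT: grade 3 or 4 AE or abnormal laboratory value (CTCAE v4.0), not attributed to disease, intercurrent illness or co-medication, within the first 28 days. MTD: highest dose not expected to cause DLT in >33% of patients.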
# [3] = Plasma pharmacokinetics of capmatinib; format: in vivo, human; conditions: for AUC / Cmax: 400 mg, 400 mg b.i.d., day 15; for AUC: Mean AUCtau; for Cmax: Mean Cmax
# [4] = system: advanced solid tumors; assay: Tumor assessment by CT/MRI according to RECIST version 1.1; format: in vivo, human; conditions: investigator assessed; eight of 44 patients
# [5] = system: MET kinase versus other kinases (panel of 57 human kinases); conditions: cited from earlier work
# [6] = system: MET-dependent (amplified/autocrine) tumor models; conditions: at tolerable doses; cited from earlier work
# [7] = study CINC280X2103; ref data on file; cited from earlier work
# [8] = system: MET; conditions: read-out: IC50 (MET, biochemical); cited from earlier work
# [9] = regardless of relationship, all patients, n = 44
# [10] = regardless of study drug relationship, all patients
# [11] = human, plasma, oral, capsule group
# [12] = human, plasma, oral, tablet group
smiles,measurement,setting,value
CNC(=O)c1ccc(-c2cnc3ncc(Cc4ccc5ncccc5c4)n3n2)cc1F [capmatinib],Patients with one or more dose interruptions,[1]; 21 patients,47.7%
same,AE requiring dose adjustment and/or interruption,[1]; 26 of 44 patients,59.1%
same,Overall tolerability,"[1]; Japanese patients, overall",well tolerated
same,Changes in vital signs and ECG intervals,[1]; all patients,no clinically meaningful changes or trends
same,"Colitis ulcerative, grade 3/4 suspected to be drug-related",[1]; all patients,1 n
same,Decreased appetite requiring dose adjustment and/or interruption,[1]; all patients,6.8%
same,"Decreased appetite, suspected to be drug-related",[1]; all patients,29.5%
same,"Depression, grade 3/4 suspected to be drug-related",[1]; all patients,1 n
same,"Diarrhea, suspected to be drug-related",[1]; all patients,20.5%
same,"Hypophosphatemia, grade 3/4 suspected to be drug-related",[1]; all patients,1 n
same,"Increased ALT and AST, grade 3/4 suspected to be drug-related",[1]; all patients,1 n
same,"Increased GGT, grade 3/4 suspected to be drug-related",[1]; all patients,1 n
same,Increased blood creatinine requiring dose adjustment and/or interruption,[1]; all patients,20.5%
same,"Increased blood creatinine, suspected to be drug-related",[1]; all patients,45.5%
same,"Lung infection, grade 3/4 suspected to be drug-related",[1]; all patients,1 n
same,Nausea requiring dose adjustment and/or interruption,[1]; all patients,13.6%
same,"Nausea, suspected to be drug-related",[1]; all patients,31.8%
same,On-treatment deaths (within 28 days after discontinuation),[1]; all patients,No on‐treatment deaths
same,Patients experiencing one or more AE,[1]; all patients,95.5%
same,QTcB increase from baseline of more than 30 ms,[1]; all patients,three
same,Treatment-emergent prolongation of QTcB of more than 450 ms,[1]; all patients,three
same,Treatment-emergent prolongation of QTcB of more than 480 ms,[1]; all patients,one
same,Vomiting requiring dose adjustment and/or interruption,[1]; all patients,6.8%
same,"Vomiting, suspected to be drug-related",[1]; all patients,29.5%
same,AE leading to discontinuation,"[1]; all patients, n = 44",4 (9.1) n (%)
same,AE requiring dose interruption and/or reduction,"[1]; all patients, n = 44",26 (59.1) n (%)
same,"AE requiring dose interruption and/or reduction, Suspected to be drug-related","[1]; all patients, n = 44",17 (38.6) n (%)
same,All deaths (incl. more than 28 days after discontinuation),"[1]; all patients, n = 44",1 (2.3) n (%)
same,On-treatment deaths (up to 28 d after discontinuation),"[1]; all patients, n = 44",0 n (%)
same,"Patients experiencing ≥1 AE, Suspected to be drug-related","[1]; all patients, n = 44",37 (84.1) n (%)
same,SAE,"[1]; all patients, n = 44",7 (15.9) n (%)
same,"SAE, Suspected to be drug-related","[1]; all patients, n = 44",2 (4.5) n (%)
same,Total number of patients experiencing ≥1 AE,"[1]; all patients, n = 44",42 (95.5) n (%)
same,Discontinuation due to AE (all grades),[1]; four of 44 patients,9.1%
same,AE suspected to be drug-related,"[1]; mainly grade 1/2, 37 patients",84.1%
same,Patients with dose interrupted only once,[1]; nine patients,20.5%
same,Tolerability,[1]; p.o. 400 mg b.i.d. in tablet formulation,well tolerated
same,"Anemia, All grades",[1]; [9],7 (15.9) n (%)
same,"Anemia, Grade 3/4",[1]; [9],0 n (%)
same,"Any AE, All grades",[1]; [9],42 (95.5) n (%)
same,"Any AE, Grade 3/4",[1]; [9],15 (34.1) n (%)
same,"Constipation, All grades",[1]; [9],7 (15.9) n (%)
same,"Constipation, Grade 3/4",[1]; [9],0 n (%)
same,"Decreased appetite, All grades",[1]; [9],18 (40.9) n (%)
same,"Decreased appetite, grade 3/4",[1]; [9],3 (6.8) n (%)
same,"Diarrhea, All grades",[1]; [9],11 (25.0) n (%)
same,"Diarrhea, Grade 3/4",[1]; [9],0 n (%)
same,"Edema peripheral, All grades",[1]; [9],9 (20.5) n (%)
same,"Edema peripheral, Grade 3/4",[1]; [9],1 (2.3) n (%)
same,"Fatigue, All grades",[1]; [9],7 (15.9) n (%)
same,"Fatigue, Grade 3/4",[1]; [9],0 n (%)
same,"Hypoalbuminemia, All grades",[1]; [9],10 (22.7) n (%)
same,"Hypoalbuminemia, grade 3/4",[1]; [9],2 (4.5) n (%)
same,"Increased blood creatinine, All grades",[1]; [9],23 (52.3) n (%)
same,"Increased blood creatinine, Grade 3/4",[1]; [9],0 n (%)
same,"Malaise, All grades",[1]; [9],8 (18.2) n (%)
same,"Malaise, Grade 3/4",[1]; [9],0 n (%)
same,"Nausea, All grades",[1]; [9],21 (47.7) n (%)
same,"Nausea, Grade 3/4",[1]; [9],0 n (%)
same,"Pyrexia, All grades",[1]; [9],8 (18.2) n (%)
same,"Pyrexia, Grade 3/4",[1]; [9],0 n (%)
same,"Vomiting, All grades",[1]; [9],17 (38.6) n (%)
same,"Vomiting, Grade 3/4",[1]; [9],0 n (%)
same,Grade 3/4 AE,"[1]; regardless of study drug relationship, 15 patients",34.1%
same,"Ascites, grade 3/4",[1]; [10],4.5%
same,"Decreased appetite, all grades",[1]; [10],40.9%
same,"Decreased appetite, grade 3/4",[1]; [10],6.8%
same,"Diarrhea, all grades",[1]; [10],25.0%
same,"Hypoalbuminemia, all grades",[1]; [10],22.7%
same,"Hypoalbuminemia, grade 3/4",[1]; [10],4.5%
same,"Hyponatremia, grade 3/4",[1]; [10],9.1%
same,"Hypophosphatemia, grade 3/4",[1]; [10],4.5%
same,"Increased GGT, grade 3/4",[1]; [10],4.5%
same,"Increased blood creatinine, all grades",[1]; [10],52.3%
same,"Nausea, all grades",[1]; [10],47.7%
same,"Peripheral edema, all grades",[1]; [10],20.5%
same,"Vomiting, all grades",[1]; [10],38.6%
same,Grade 3/4 AE suspected to be drug-related,[1]; seven patients,15.9%
same,Patients with one dose reduction,[1]; three patients,6.8%
same,MTD,[2]; escalated up to 400 mg b.i.d. tablet and 600 mg b.i.d. capsule,not reached
same,DLT event,[2]; 400 mg b.i.d. tablet,grade 3 depression
same,DLT event,[2]; 600 mg b.i.d. capsule,grade 2 suicidal ideation
same,"Highest studied dose determined to be safe, tablet","[2]; tablet formulation, single agent",400 mg b.i.d.
same,Patients permanently discontinued owing to DLT,[2]; two patients,5.1%
same,Median Tmax,"[3]; day 15, tablet",1.0 h
same,Tmax,"[3]; human, plasma, oral",1 h
same,AUC,[3]; [11],11000 ng·h/mL
same,AUC,[3]; [12],31400 ng·h/mL
same,Cmax,[3]; [11],1980 ng/mL
same,Cmax,[3]; [12],7570 ng/mL
same,Steady state achieved,[3]; pre-dose concentrations generally stable after day 15,≤ 15 days
same,Best overall response of SD,[4],18.2%
same,selectivity for MET kinase versus other kinases,[5],10 000 fold
same,Effect on MET-dependent tumor models,[6],causes regression
same,Cmax geometric mean ratio (tablet vs capsule),[7],3.0
same,IC50,[8],130 pM
